# In ChEMBL document CHEMBL1125266, “Tyrphostins. 2. Heterocyclic and alpha-substituted benzylidenemalononitrile tyrphostins as potent inhibitors of EGF receptor and ErbB2/neu tyrosine kinases” (J Med Chem, 1991):
# Tests used:
# [1] = molecular target: T1, Epidermal growth factor receptor (Homo sapiens, UniProt P00533); assay: In vitro inhibition of HER1 autophosphorylation.
# [2] = molecular target: Receptor tyrosine-protein kinase erbB-2 (Homo sapiens, UniProt P04626); assay: In vitro inhibition of ERBB2 receptor kinase autophosphorylation.
# [3] = molecular target: T1, Epidermal growth factor receptor; assay: Inhibition of polyGAT phosphorylation
# NIH3T3 [4] = assay: Inhibition of HER14 (human EGFR overexpressing NIH3T3) cell growth in the absence of EGF.; format: functional, Mus musculus
# How it was run: (§1)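 Serum-starved HER14 cells (NIH3T3 stably overexpressing EGF receptor) were given inhibitor at least 6-8 h before serum stimulation, with no EGF added. Inhibitor-containing medium was replaced every 24 h. Three parallel wells were used per concentration, and the IC50 for inhibition of serum-supported growth was determined.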
# NIH3T3 [5] = assay: (§2) Inhibition of HER14 serum dependent cell proliferation without EGF; format: functional, Mus musculus; how it was run: as §1
# NIH3T3 [6] = assay: as §2; details: Mus musculus
# [7] = molecular target: T1, Epidermal growth factor receptor; assay: Inhibition of epidermal growth factor receptor autophosphorylation
# NIH3T3 [8] = assay: as §2; format: functional, cell-based; details: Mus musculus; how it was run: as §1
# Sequence of Receptor tyrosine-protein kinase erbB-2 (P04626 whole entry): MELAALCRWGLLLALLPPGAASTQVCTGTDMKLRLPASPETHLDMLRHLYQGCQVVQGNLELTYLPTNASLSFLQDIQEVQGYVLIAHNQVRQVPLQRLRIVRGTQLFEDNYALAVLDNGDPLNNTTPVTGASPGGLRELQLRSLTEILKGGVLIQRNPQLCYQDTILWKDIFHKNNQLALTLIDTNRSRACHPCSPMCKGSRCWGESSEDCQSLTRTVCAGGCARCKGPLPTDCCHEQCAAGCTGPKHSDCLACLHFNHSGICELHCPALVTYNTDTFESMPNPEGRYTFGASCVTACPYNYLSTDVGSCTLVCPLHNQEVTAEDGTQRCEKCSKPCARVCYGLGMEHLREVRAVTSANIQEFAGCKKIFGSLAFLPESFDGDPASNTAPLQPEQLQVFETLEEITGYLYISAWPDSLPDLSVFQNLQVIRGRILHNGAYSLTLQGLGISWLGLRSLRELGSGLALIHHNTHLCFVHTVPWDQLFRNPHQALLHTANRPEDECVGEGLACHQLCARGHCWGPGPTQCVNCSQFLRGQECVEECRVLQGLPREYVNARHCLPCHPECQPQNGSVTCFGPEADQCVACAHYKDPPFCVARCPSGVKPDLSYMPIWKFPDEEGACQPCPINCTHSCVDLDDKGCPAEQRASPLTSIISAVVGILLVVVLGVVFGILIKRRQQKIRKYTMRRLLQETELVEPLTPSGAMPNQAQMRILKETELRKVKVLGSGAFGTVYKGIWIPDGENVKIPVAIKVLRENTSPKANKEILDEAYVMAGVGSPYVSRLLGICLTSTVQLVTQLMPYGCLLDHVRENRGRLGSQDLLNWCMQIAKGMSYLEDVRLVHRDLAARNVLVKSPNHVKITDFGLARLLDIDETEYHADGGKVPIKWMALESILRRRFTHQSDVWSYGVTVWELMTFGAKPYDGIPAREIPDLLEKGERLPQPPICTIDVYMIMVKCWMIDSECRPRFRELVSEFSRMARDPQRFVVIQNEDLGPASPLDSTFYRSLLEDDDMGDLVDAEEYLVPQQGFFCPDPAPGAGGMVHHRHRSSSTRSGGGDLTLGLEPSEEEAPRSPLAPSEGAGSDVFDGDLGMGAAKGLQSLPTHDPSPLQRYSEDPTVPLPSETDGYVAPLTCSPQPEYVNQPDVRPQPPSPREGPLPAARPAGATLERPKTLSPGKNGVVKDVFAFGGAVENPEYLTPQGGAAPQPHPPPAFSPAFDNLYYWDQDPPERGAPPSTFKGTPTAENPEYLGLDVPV
# T1 sequence (P00533 whole entry): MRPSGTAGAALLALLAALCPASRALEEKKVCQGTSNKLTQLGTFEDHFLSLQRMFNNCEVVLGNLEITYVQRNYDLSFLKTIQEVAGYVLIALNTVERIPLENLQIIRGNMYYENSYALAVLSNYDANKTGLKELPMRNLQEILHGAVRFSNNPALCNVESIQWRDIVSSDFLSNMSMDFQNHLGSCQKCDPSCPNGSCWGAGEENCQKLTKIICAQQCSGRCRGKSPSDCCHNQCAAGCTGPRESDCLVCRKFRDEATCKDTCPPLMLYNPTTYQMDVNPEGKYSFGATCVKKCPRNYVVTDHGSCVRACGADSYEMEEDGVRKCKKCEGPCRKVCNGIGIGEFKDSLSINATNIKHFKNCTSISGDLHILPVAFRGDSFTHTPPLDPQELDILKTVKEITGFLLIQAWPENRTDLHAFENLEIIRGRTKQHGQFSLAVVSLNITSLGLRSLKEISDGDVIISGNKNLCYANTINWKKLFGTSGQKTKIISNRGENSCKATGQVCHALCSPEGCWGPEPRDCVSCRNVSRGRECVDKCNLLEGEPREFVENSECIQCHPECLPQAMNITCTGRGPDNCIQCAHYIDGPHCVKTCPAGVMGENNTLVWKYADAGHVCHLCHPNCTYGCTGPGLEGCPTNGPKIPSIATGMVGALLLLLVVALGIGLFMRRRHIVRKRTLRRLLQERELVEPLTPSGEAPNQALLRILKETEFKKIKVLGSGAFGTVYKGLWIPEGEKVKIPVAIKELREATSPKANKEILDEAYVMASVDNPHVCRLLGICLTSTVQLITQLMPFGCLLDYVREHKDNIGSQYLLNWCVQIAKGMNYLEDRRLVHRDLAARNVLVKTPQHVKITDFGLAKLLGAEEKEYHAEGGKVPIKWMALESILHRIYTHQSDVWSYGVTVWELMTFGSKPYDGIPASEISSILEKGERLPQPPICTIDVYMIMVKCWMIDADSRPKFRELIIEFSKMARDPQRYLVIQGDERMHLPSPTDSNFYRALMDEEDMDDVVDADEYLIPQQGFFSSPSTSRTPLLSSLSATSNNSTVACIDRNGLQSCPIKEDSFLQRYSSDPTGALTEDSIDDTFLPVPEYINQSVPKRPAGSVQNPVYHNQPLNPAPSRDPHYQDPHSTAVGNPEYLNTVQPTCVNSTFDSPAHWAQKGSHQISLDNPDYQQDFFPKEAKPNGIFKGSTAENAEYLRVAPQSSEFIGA
SMILES,IC50 [1],IC50 [2],IC50 [3],further results
CCOC(=O)C(Cc1ccccc1)NC(=O)/C(C#N)=C/c1ccc(O)c(O)c1 (centres undefined),49 µM,> 333 µM,1.53 µM,–
C[S+]([O-])c1ccc(C=C(C#N)C#N)cc1 (centres undefined),–,–,1800 µM,–
N#C/C(=C\c1ccc(O)c(O)c1)C(=O)N1CCN(c2ccccc2)CC1,55 µM,49 µM,4.3 µM,–
CC(=O)Nc1ccc(C=C(C#N)C#N)cc1,–,–,> 325 µM,–
N#C/C(=C\c1ccc(O)c(O)c1)C(=O)NC1CCCCC1,5.9 µM,17 µM,1.6 µM,IC50 (NIH3T3 [4]): 50 µM
N#C/C(=C\c1ccc(O)c(O)c1)C(=O)c1ccccc1Cl,6.6 µM,12 µM,1.54 µM,–
N#C/C(=C\c1ccc(O)c(O)c1)C(N)=O,4.5 µM,6.4 µM,–,IC50 (NIH3T3 [4]): 60 µM
Cc1cc(C)c(C(=O)/C(C#N)=C/c2ccc(O)c(O)c2)c(C)c1,24 µM,50 µM,10.7 µM,–
N#C/C(=C\c1ccc(O)c(O)c1)C(=O)Nc1ccccc1,–,42 µM,–,IC50 (NIH3T3 [4]): > 50 µM
Cc1ccc(C(=O)/C(C#N)=C/c2ccc(O)c(O)c2)cc1,15 µM,10 µM,0.88 µM,IC50 (NIH3T3 [4]): 100 µM
N#C/C(=C\c1ccc(O)c(O)c1)C(=O)c1ccc(O)c(O)c1,5 µM,18 µM,0.37 µM,IC50 (NIH3T3 [5]): > 50 µM
COc1ccc(CCNC(=O)/C(C#N)=C/c2ccc(O)c(O)c2)cc1OC,–,–,1.7 µM,–
COc1ccc(C=C(C#N)C#N)cc1F,–,–,800 µM,–
N#CC(C#N)=C1CCc2cc(O)c(O)cc21,–,–,0.5 µM,Inhibition (NIH3T3 [5]): >150%
CC(NC(=O)/C(C#N)=C/c1ccc(O)c(O)c1)c1ccccc1 (stereo in doubt; 50),–,–,0.86 µM,–
N#C/C(=C\c1ccc(O)c(O)c1)C(=O)NCc1ccccc1,–,13.5 µM,–,IC50 (NIH3T3 [4]): 25 µM
N#CC(C#N)=Cc1ccco1,–,–,> 1250 µM,–
COc1cc2c(cc1O)NC(=O)C2=C(C#N)C#N,–,–,60 µM,–
N#CC(C#N)=Cc1ccc2[nH]ccc2c1,–,–,–,IC50 (NIH3T3 [6]): 12 µM
N#C/C(=C\c1ccc(O)c(O)c1)C(=O)c1ccccc1,14 µM,18 µM,1.3 µM,IC50 (NIH3T3 [4]): 120 µM
CC(NC(=O)/C(C#N)=C/c1ccc(O)c(O)c1)c1ccccc1 (stereo in doubt; 44),2.5 µM,37 µM,0.4 µM,IC50 (NIH3T3 [4]): 10 µM
N#C/C(=C\c1ccc(O)c(O)c1)C(=O)NCCCc1ccccc1,0.7 µM,35 µM,0.7 µM,IC50 (NIH3T3 [4]): 25 µM

SMILES,IC50 [1],IC50 [2],IC50 [3],further results
N#C/C(=C\c1ccc(O)c(O)c1)C(=O)N1CCc2ccccc21,12 µM,4.9 µM,2.1 µM,IC50 (NIH3T3 [4]): 100 µM
COc1ccc(NC(=O)/C(C#N)=C/c2ccc(O)c(O)c2)c(OC)c1,–,> 166 µM,–,–
N#CC(C#N)=C1CCCc2c(O)cccc21,–,–,1200 µM,–
N#CC(C#N)=Cc1cccnc1,–,–,225 µM,–
N#C/C(=C\c1ccc(O)c(O)c1)C(=O)c1ccc(F)cc1,–,13.6 µM,0.56 µM,IC50 (NIH3T3 [5]): 80 µM; IC50 [7]: 5.1 µM
N#C/C(=C\c1ccc(O)c(O)c1)C(=O)NCCCCc1ccccc1,5 µM,> 500 µM,1.1 µM,IC50 (NIH3T3 [4]): 10 µM
N#CC(C#N)=C1C(=O)Nc2ccc(O)cc21,–,–,12.5 µM,–
N#C/C(=C\c1ccc(O)c(O)c1)C(=O)N1CCCCC1,–,–,> 1000 µM,–
N#CC(C#N)=Cc1ccc(S(=O)(=O)O)o1,–,–,> 250 µM,–
Cc1cccc(C)c1NC(=O)/C(C#N)=C/c1ccc(O)c(O)c1,10.3 µM,34 µM,5.1 µM,IC50 (NIH3T3 [4]): > 20 µM
N#CC(C#N)=Cc1ccc(C#N)cc1,–,–,1400 µM,–
N#C/C(=C\c1ccc(O)c(O)c1)C(=O)NCCc1ccccc1,< 0.625 µM,23 µM,0.93 µM,–
N#CC(C#N)=C1C(=O)Nc2cc(O)c(O)cc21,–,–,2.5 µM,–
N#CC(C#N)=Cc1ccc2c(c1)CCN2Cc1ccccc1,–,–,> 2500 µM,–
N#CC(C#N)=C1C(=O)Nc2ccc([N+](=O)[O-])cc21,–,–,40 µM,–
N#C/C(=C\c1ccc(O)c(O)c1)C(=O)Nc1ccccc1Cl,2.1 µM,57 µM,1.1 µM,IC50 (NIH3T3 [4]): 12 µM
N#C/C(=C\c1ccc(O)c(O)c1)C(=O)c1cccs1,31 µM,35 µM,3.1 µM,–
N#CC(C#N)=C(N)/C(C#N)=C/c1ccc2[nH]ccc2c1,–,–,820 µM,IC50 (NIH3T3 [5]): >>100 uM; IC50 (NIH3T3 [8]): 7 µM
N#CC(C#N)=C1CCc2c1ccc(O)c2O,–,–,7 µM,–
CSc1ccc(C=C(C#N)C#N)cc1,–,–,> 625 µM,–
CN1C(=O)C(=C(C#N)C#N)c2cc(O)ccc21,–,–,26 µM,–
N#C/C(=C\c1ccc(O)c(O)c1)C(=O)c1ccc([N+](=O)[O-])cc1,11 µM,3 µM,2.3 µM,IC50 (NIH3T3 [4]): <<20 uM
